B2AR ag: beta2AR agonists driving receptor internalization, primary screen, cell-based, FAP fluorogen, flow cytometry. response, % (no concentration beside the values). Am2.2-beta2AR cells. hit rate 0.43% among 340,000. Beta-2 adrenergic receptor (Homo sapiens), P07550;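 active = response above a set limit, near 3 SD of response in nonfluorescent compounds, cut at about 42% in these data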
Target sequence (P07550 whole entry, looked up): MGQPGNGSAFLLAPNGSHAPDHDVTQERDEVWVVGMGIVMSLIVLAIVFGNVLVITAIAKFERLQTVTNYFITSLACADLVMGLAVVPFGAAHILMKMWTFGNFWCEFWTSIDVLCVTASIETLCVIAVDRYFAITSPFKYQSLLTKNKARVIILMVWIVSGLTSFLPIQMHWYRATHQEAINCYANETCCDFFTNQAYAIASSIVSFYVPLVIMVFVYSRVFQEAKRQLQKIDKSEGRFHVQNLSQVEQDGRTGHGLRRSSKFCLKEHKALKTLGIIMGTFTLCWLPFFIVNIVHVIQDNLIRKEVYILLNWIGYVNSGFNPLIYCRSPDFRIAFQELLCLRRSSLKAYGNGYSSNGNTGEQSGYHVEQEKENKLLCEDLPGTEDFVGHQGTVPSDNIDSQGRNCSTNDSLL
T cell HTS: modulators of CD8 T cell-vesicle binding, primary screen, mouse 2C CD8+ T cells, flow cytometry | 2C CD8+ T cell-vesicle binding; hits give low values | response (vesicle binding), % at 7 µM | hit rate 0.068% among 330,000 | AID 2052, 2009;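 active = response, share of CD8 T cells binding vesicles, and their 90th percentile fluorescence all below set limits, cut at about 80% in these data, passing the limit was not always enough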;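 also: values below 100% mean blocked vesicle binding to the CD8+ T cells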
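Assay system – 2C mouse CD8+ T cells · Also added – QL9-loaded Drosophila micro-vesicles · Timing – Cell–vesicle co-incubation 1.5 h at 37 °C, staining 20 min on ice · Signal – flow cytometry of vesicle-bound cells · Measure – percent CD8+ FL2 mean versus row control · Controls – Peptide-free naked vesicles (low) and QL9 vesicles with 0.7% DMSO vehicle (high)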
V-ATPase pH: regulators of yeast V-ATPase proton pumping, primary screen, pHLuorin cytosolic pH fluorescence; S. cerevisiae; response, % at 10 µM; hit rate 0.37% among 350,000; AID 504577, 2011; in the data active = response mostly above about 7.3%, no sharp cut-off; inactive = mostly below about 5.4%; also: actives read high
MPTP inh: mitochondrial permeability transition pore inhibitors, primary screen, biochemical, isolated mouse mitochondria, absorbance. hit rate 1.4% among 360,000. Ca2+ swelling absorbance, 30 min. inhibition, % at 10 µM. AID 602449, 2012;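 active = inhibition of 50% or more, scaled per plate between neutral and stimulator controls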;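 also: 0% = DMSO wells given calcium and 100% = 1 mM EGTA wells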
rCAG RNA binder: binders of r(CAG) RNA repeats, primary screen, biochemical, fluorescence | r(CAG) RNA repeat, TO-PRO-1 dye displacement fluorescence | inhibition, % at 3 µM | hit rate 1.3% among 370,000 | AID 651821, 2012;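 active = inhibition above the plate cutoff, the mean of all test compounds on that plate plus 3 SD, cut at about 35% in these data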;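 also: 0% = DMSO alone and 100% = 100 µM mitoxantrone as full dye displacement; higher means more dye released from RNA so lower well fluorescence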
Exocytosis inh: LAMP-1 surface exposure blockers, TALL-104 cells – cell-based, flow cytometry, MLPCN library, primary screen. TALL-104 LAMP-1 surface exposure; cells stimulated with thapsigargin and PMA. inhibition, % at 10 µM. hit rate 0.66% among 360,000. AID 651702, 2012;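 active = inhibition above about 55%, limit read from the data; inconclusive = no clear call, values can overlap the other calls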
MPTP counter: fluorescence retest of MPTP screen hits in isolated mitochondria, single concentration; shares compounds with MPTP inh; membrane potential, Rhodamine 123 fluorescence; inhibition, % at 10 µM; hit rate 78% among 5,000; in the data active = inhibition above about 22%;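 also: 0% = DMSO vehicle and 100% = positive control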
MPTP abs DR: mitochondrial permeability transition pore inhibitors, dose response, biochemical, absorbance, uHTS hits. IC50, µM. AID 651561, 2012. hit rate 58% among 780. isolated mitochondria swelling. shares compounds with MPTP inh; in the data active = IC50 below about 20 µM
MPTP counter DR: fluorescent counter-screen in isolated mitochondria, dose response, counter-screen for MPTP inhibitor project, biochemical, fluorescence, uHTS hits. shares compounds with MPTP inh. isolated mitochondria counterscreen, fluorescence read-out. IC50, µM. hit rate 49% among 780; in the data active = IC50 below about 80 µM
* = called active by the depositor. Rows were chosen to be rich in hits. Some 3.8% of all compounds tested hit in one or more screens of this group.

Results for COc1ccc([N+](=O)[O-])cc1NC(=S)NC(NC(C)=O)C(Cl)(Cl)Cl (configuration not stated) ?
B2AR ag: -1; T cell HTS: 0; V-ATPase pH: -2; MPTP inh: 9; rCAG RNA binder: 12; Exocytosis inh: 25

What do the screens show for `CCCC(=O)OCCNc1cc(Sc2nccn2C)c2nonc2c1[N+](=O)[O-]`?
B2AR ag: 25; T cell HTS: 174; V-ATPase pH: 0; MPTP inh: 1; rCAG RNA binder: 5; Exocytosis inh: 24

Results for O=C(Nc1ccccc1)Nc1nnc(Cc2ccc([N+](=O)[O-])cc2)s1 ?
B2AR ag: -4; T cell HTS: 92; V-ATPase pH: -3; MPTP inh: 93*; rCAG RNA binder: 16; Exocytosis inh: -5; MPTP counter: 89*

What do the screens show for `CN1[C@@H](Cc2ccccc2)COc2cccc(N3CCCC3)c2S1(=O)=O`?
rCAG RNA binder: 3

Results for CCCCn1nnnc1C(c1ccnc2ccccc12)N1CCN(C/C=C/c2ccccc2)CC1 (configuration not stated) ?
MPTP inh: 0; rCAG RNA binder: 2; Exocytosis inh: -6

How did CSc1nncc(/C(C)=N/O)n1 do in these assays?
B2AR ag: -7; T cell HTS: 194; V-ATPase pH: -1; MPTP inh: 0; rCAG RNA binder: -1; Exocytosis inh: -2

What do the screens show for `FC(F)Oc1ccc(NC(=S)NNc2ccnc3cc(Cl)ccc23)cc1`?
B2AR ag: 10; T cell HTS: 332; V-ATPase pH: 5; MPTP inh: 101*; rCAG RNA binder: 19; Exocytosis inh: 13; MPTP counter: 65*

Results for CCCCCCCCC(=O)NC(NC(=S)N1CCOCC1)C(Cl)(Cl)Cl (configuration not stated) ?
B2AR ag: 2; T cell HTS: 374; V-ATPase pH: 5; MPTP inh: 88*; rCAG RNA binder: 1; Exocytosis inh: -5; MPTP counter: 86*

Results for FC(F)(F)c1cc(CCN2CCNC[C@@H]2Cc2ccccc2)cc(C(F)(F)F)c1 ?
B2AR ag: 32; T cell HTS: 442; V-ATPase pH: 1; MPTP inh: 92*; rCAG RNA binder: -1; Exocytosis inh: -8; MPTP counter: -22

How did CCn1nc([N+](=O)[O-])c(C(C#N)c2nc3ccccc3n2C)c(Cl)c1=O (configuration not stated) do in these assays?
B2AR ag: -1; T cell HTS: 301; V-ATPase pH: -2; MPTP inh: 54*; rCAG RNA binder: 20; Exocytosis inh: 28; MPTP counter: 67*

What do the screens show for `C[C@H]1C2CC(OC(=O)Nc3ccc(C#N)cc3)C(C2)[C@H]2CCCCN21` (some centres not stated)?
rCAG RNA binder: 8

What do the screens show for `COc1cccc(CNCC(O)COc2ccc(C(=O)c3ccccc3)cc2)c1` (configuration not stated)?
B2AR ag: -21; T cell HTS: 340; V-ATPase pH: 1; MPTP inh: 84*; rCAG RNA binder: 1; Exocytosis inh: 2; MPTP counter: 1; MPTP abs DR: inactive; MPTP counter DR: 51*
